9 compounds from ChEMBL document CHEMBL1134594 (J Med Chem, 2001) can be followed below.

Each structure is given as a SMILES string. Where a SMILES comes first, the peptide text is derived from it. Bridges are numbered along the chain shown (N, C = ends).

For test [1], the target named is Glucagon receptor (Rattus norvegicus, UniProt P30082). As to the kind of experiment: Glucagon receptor binding measured as 50% inhibitory concentration. The method, boiled down:
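Membranes (50 µg protein) were taken from the livers of male Sprague Dawley rats (200-250 g), purified on a sucrose gradient. […] Nonspecific binding was defined with excess unlabeled peptide and subtracted. Run in triplicate, repeated twice.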

Test [2] concerns the target Adenylate cyclase. As to the kind of experiment: Adenylate cyclase activity measured as 50% inhibitory concentration. It is filed as protein assay.
Test [3] addresses Adenylate cyclase (Rattus norvegicus) (UniProt D4A3N4+P26770+Q04400+P26769+Q03343+P40146+Q8CFM9+P21932). Nature of the test: Adenylate cyclase activity measured as percentage stimulation. It is filed as protein assay. Also on record: concentration or dose not given beside the values.

Chain of Glucagon receptor (P30082 whole entry): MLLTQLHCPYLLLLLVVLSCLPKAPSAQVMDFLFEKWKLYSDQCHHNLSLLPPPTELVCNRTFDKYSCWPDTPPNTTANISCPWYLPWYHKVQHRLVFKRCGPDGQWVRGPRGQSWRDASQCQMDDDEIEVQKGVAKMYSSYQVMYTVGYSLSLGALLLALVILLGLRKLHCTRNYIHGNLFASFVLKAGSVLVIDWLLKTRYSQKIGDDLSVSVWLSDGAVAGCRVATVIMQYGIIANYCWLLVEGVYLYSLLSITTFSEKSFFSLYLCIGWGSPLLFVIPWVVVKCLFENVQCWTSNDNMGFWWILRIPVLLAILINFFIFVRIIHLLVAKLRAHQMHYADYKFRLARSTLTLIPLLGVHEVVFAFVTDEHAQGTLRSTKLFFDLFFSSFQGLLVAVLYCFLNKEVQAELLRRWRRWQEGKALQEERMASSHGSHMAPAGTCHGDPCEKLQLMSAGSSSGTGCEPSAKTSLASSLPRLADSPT

Take `CSCC[C@H](NC(=O)[C@H](CC(C)C)NC(=O)[C@H](Cc1c[nH]c2ccccc12)NC(=O)[C@H](CCC(N)=O)NC(=O)[C@@H](NC(=O)[C@H](Cc1ccccc1)NC(=O)[C@@H]1CCC(=O)NCCCC[C@H](NC(=O)[C@H](CO)NC(=O)[C@H](CC(=O)O)NC(=O)[C@H](CC(C)C)NC(=O)[C@H](Cc2ccc(O)cc2)NC(=O)[C@H](CCCCN)NC(=O)[C@H](CO)NC(=O)[C@H](Cc2ccc(O)cc2)NC(=O)[C@H](CC(=O)O)NC(=O)[C@H](CO)NC(=O)[C@@H](NC(=O)[C@H](Cc2ccccc2)NC(=O)[C@@H](NC(=O)CNC(=O)[C@H](CCC(N)=O)NC(=O)[C@H](CO)NC(=O)[C@@H](N)Cc2c[nH]cn2)[C@@H](C)O)[C@@H](C)O)C(=O)N[C@@H](CCCN=C(N)N)C(=O)N[C@@H](C)C(=O)N[C@@H](CCC(N)=O)C(=O)N1)C(C)C)C(=O)N[C@@H](CC(N)=O)C(=O)N[C@H](C(=O)O)[C@@H](C)O`: the IC50 (as a rule, the concentration at which inhibition is half-maximal) in test [1] was 0.24 nM. Further, the EC50 (in general, the concentration needed to bring the measured effect to its halfway point) in test [2] came to 0.27 nM. The compound further gave an Activity in test [3] of 98%.

Regarding `CSCC[C@H](NC(=O)[C@H](CC(C)C)NC(=O)[C@H](Cc1c[nH]c2ccccc12)NC(=O)[C@H](CCC(N)=O)NC(=O)[C@@H](NC(=O)[C@H](Cc1ccccc1)NC(=O)[C@H](CC(=O)O)NC(=O)[C@H](CCC(N)=O)NC(=O)[C@H](C)NC(=O)[C@H](CCCN=C(N)N)NC(=O)[C@H](CCCN=C(N)N)NC(=O)[C@H](CO)NC(=O)[C@H](CC(=O)O)NC(=O)[C@H](CC(C)C)NC(=O)[C@H](Cc1ccc(O)cc1)NC(=O)[C@H](CCCCN)NC(=O)[C@H](CO)NC(=O)[C@H](Cc1ccc(O)cc1)NC(=O)[C@H](CC(=O)O)NC(=O)[C@H](CO)NC(=O)[C@H](CS)NC(=O)[C@H](Cc1ccccc1)NC(=O)[C@@H](NC(=O)CNC(=O)[C@H](CCC(N)=O)NC(=O)[C@H](CS)NC(=O)[C@@H](N)Cc1c[nH]cn1)[C@@H](C)O)C(C)C)C(=O)N[C@@H](CC(N)=O)C(=O)N[C@H](C(=O)O)[C@@H](C)O` (H-HCQGTFCSDYSKYLDSRRAQDFVQWLMNT-OH), the IC50 in test [1] came out at 5.6 nM.

In the case of `CSCC[C@H](NC(=O)[C@H](CC(C)C)NC(=O)[C@H](Cc1c[nH]c2ccccc12)NC(=O)[C@H](CCC(N)=O)NC(=O)[C@@H](NC(=O)[C@H](Cc1ccccc1)NC(=O)[C@H](CC(=O)O)NC(=O)[C@H](CCC(N)=O)NC(=O)[C@H](C)NC(=O)[C@H](CCCN=C(N)N)NC(=O)[C@H](CCCN=C(N)N)NC(=O)[C@H](CO)NC(=O)[C@H](CC(=O)O)NC(=O)[C@H](CC(C)C)NC(=O)[C@H](Cc1ccc(O)cc1)NC(=O)[C@H](CCCCN)NC(=O)[C@H](CO)NC(=O)[C@H](Cc1ccc(O)cc1)NC(=O)[C@H](CC(=O)O)NC(=O)[C@H](CO)NC(=O)[C@@H]1CSSC[C@H](NC(=O)[C@@H](N)Cc2c[nH]cn2)C(=O)N[C@@H](CCC(N)=O)C(=O)NCC(=O)N[C@@H]([C@@H](C)O)C(=O)N[C@@H](Cc2ccccc2)C(=O)N1)C(C)C)C(=O)N[C@@H](CC(N)=O)C(=O)N[C@H](C(=O)O)[C@@H](C)O` (H-HCQGTFCSDYSKYLDSRRAQDFVQWLMNT-OH; disulfide 2-7), in test [1], the IC50 was 101 nM. In addition, the EC50 in test [2] came out at 9200 nM. This compound had an Activity in test [3] of 23%.

Compound `CSCC[C@H](NC(=O)[C@H](CC(C)C)NC(=O)[C@H](Cc1c[nH]c2ccccc12)NC(=O)[C@H](CCC(N)=O)NC(=O)[C@@H](NC(=O)[C@H](Cc1ccccc1)NC(=O)[C@H](CC(=O)O)NC(=O)[C@H](CCC(N)=O)NC(=O)[C@H](C)NC(=O)[C@H](CCCN=C(N)N)NC(=O)[C@H](CCCN=C(N)N)NC(=O)[C@H](CO)NC(=O)[C@H](CC(=O)O)NC(=O)[C@H](CC(C)C)NC(=O)[C@H](Cc1ccc(O)cc1)NC(=O)[C@H](CCCCN)NC(=O)[C@H](CO)NC(=O)[C@H](Cc1ccc(O)cc1)NC(=O)[C@H](CS)NC(=O)[C@H](CO)NC(=O)[C@@H](NC(=O)[C@H](Cc1ccccc1)NC(=O)[C@@H](NC(=O)[C@H](CS)NC(=O)[C@H](CCC(N)=O)NC(=O)[C@H](CO)NC(=O)[C@@H](N)Cc1c[nH]cn1)[C@@H](C)O)[C@@H](C)O)C(C)C)C(=O)N[C@@H](CC(N)=O)C(=O)N[C@H](C(=O)O)[C@@H](C)O` (H-HSQCTFTSCYSKYLDSRRAQDFVQWLMNT-OH) showed an IC50 in test [1] of 3.6 nM. The EC50 in test [2] stood at 295 nM. Further, the Activity in test [3] was found to be 18%.

As to `CSCC[C@H](NC(=O)[C@H](CC(C)C)NC(=O)[C@H](Cc1c[nH]c2ccccc12)NC(=O)[C@H](CCC(N)=O)NC(=O)[C@@H](NC(=O)[C@H](Cc1ccccc1)NC(=O)[C@H](CC(=O)O)NC(=O)[C@H](CCC(N)=O)NC(=O)[C@H](C)NC(=O)[C@H](CCCN=C(N)N)NC(=O)[C@H](CCCN=C(N)N)NC(=O)[C@H](CO)NC(=O)[C@H](CC(=O)O)NC(=O)[C@H](CC(C)C)NC(=O)[C@H](Cc1ccc(O)cc1)NC(=O)[C@H](CCCCN)NC(=O)[C@H](CO)NC(=O)[C@H](Cc1ccc(O)cc1)NC(=O)[C@@H]1CSSC[C@H](NC(=O)[C@H](CCC(N)=O)NC(=O)[C@H](CO)NC(=O)[C@@H](N)Cc2c[nH]cn2)C(=O)N[C@@H]([C@@H](C)O)C(=O)N[C@@H](Cc2ccccc2)C(=O)N[C@@H]([C@@H](C)O)C(=O)N[C@@H](CO)C(=O)N1)C(C)C)C(=O)N[C@@H](CC(N)=O)C(=O)N[C@H](C(=O)O)[C@@H](C)O` (H-HSQCTFTSCYSKYLDSRRAQDFVQWLMNT-OH; disulfide 4-9), the IC50 in test [1] worked out at 84.5 nM. Further, the EC50 in test [2] stood at 295 nM. Moreover, in test [3], the Activity came out at 7.5%.

`CSCC[C@H](NC(=O)[C@H](CC(C)C)NC(=O)[C@H](Cc1c[nH]c2ccccc12)NC(=O)[C@H](CCC(N)=O)NC(=O)[C@@H](NC(=O)[C@H](Cc1ccccc1)NC(=O)[C@H](CC(=O)O)NC(=O)[C@H](CCC(N)=O)NC(=O)[C@H](C)NC(=O)[C@H](CCCNC(=N)N)NC(=O)[C@H](CCCNC(=N)N)NC(=O)[C@H](CO)NC(=O)[C@H](CC(=O)O)NC(=O)[C@H](CC(C)C)NC(=O)[C@H](Cc1ccc(O)cc1)NC(=O)[C@H](CS)NC(=O)[C@H](CO)NC(=O)[C@H](Cc1ccc(O)cc1)NC(=O)[C@H](CC(=O)O)NC(=O)[C@H](CO)NC(=O)[C@H](CS)NC(=O)[C@H](Cc1ccccc1)NC(=O)[C@@H](NC(=O)CNC(=O)[C@H](CCC(N)=O)NC(=O)[C@H](CO)NC(=O)[C@@H](N)Cc1cnc[nH]1)[C@@H](C)O)C(C)C)C(=O)N[C@@H](CC(N)=O)C(=O)N[C@H](C(=O)O)[C@@H](C)O` (H-HSQGTFCSDYSCYLDSRRAQDFVQWLMNT-OH) had an IC50 in test [1] of 6.4 nM.

Compound `CSCC[C@H](NC(=O)[C@H](CC(C)C)NC(=O)[C@H](Cc1c[nH]c2ccccc12)NC(=O)[C@H](CCC(N)=O)NC(=O)[C@@H](NC(=O)[C@H](Cc1ccccc1)NC(=O)[C@H](CC(=O)O)NC(=O)[C@H](CCC(N)=O)NC(=O)[C@H](C)NC(=O)[C@H](CCCN=C(N)N)NC(=O)[C@H](CCCN=C(N)N)NC(=O)[C@H](CO)NC(=O)[C@H](CC(=O)O)NC(=O)[C@H](CC(C)C)NC(=O)[C@H](Cc1ccc(O)cc1)NC(=O)[C@H](CCCCN)NC(=O)[C@@H]1CCC(=O)NCCCC[C@H](NC(=O)[C@H](Cc2ccccc2)NC(=O)[C@@H](NC(=O)CNC(=O)[C@H](CCC(N)=O)NC(=O)[C@H](CO)NC(=O)[C@@H](N)Cc2c[nH]cn2)[C@@H](C)O)C(=O)N[C@@H](CO)C(=O)N[C@@H](CC(=O)O)C(=O)N[C@@H](Cc2ccc(O)cc2)C(=O)N1)C(C)C)C(=O)N[C@@H](CC(N)=O)C(=O)N[C@H](C(=O)O)[C@@H](C)O` (H-HSQGTFKSDYEKYLDSRRAQDFVQWLMNT-OH; lactam 7-11) registered an EC50 in test [2] of 47 nM. The Activity in test [3] was 17%.

Compound `CSCC[C@H](NC(=O)[C@H](CC(C)C)NC(=O)[C@H](Cc1c[nH]c2ccccc12)NC(=O)[C@H](CCC(N)=O)NC(=O)[C@@H](NC(=O)[C@H](Cc1ccccc1)NC(=O)[C@H](CC(=O)O)NC(=O)[C@H](CCC(N)=O)NC(=O)[C@H](C)NC(=O)[C@H](CCCNC(=N)N)NC(=O)[C@H](CCCNC(=N)N)NC(=O)[C@H](CO)NC(=O)[C@H](CC(=O)O)NC(=O)[C@H](CC(C)C)NC(=O)[C@H](Cc1ccc(O)cc1)NC(=O)[C@H](CCCCN)NC(=O)[C@@H]1CCC(=O)NCCCC[C@H](NC(=O)[C@H](Cc2ccccc2)NC(=O)[C@@H](NC(=O)CNC(=O)[C@H](CCC(N)=O)NC(=O)[C@H](CO)NC(=O)[C@@H](N)Cc2cnc[nH]2)[C@@H](C)O)C(=O)N[C@@H](CO)C(=O)N[C@@H](CC(=O)O)C(=O)N[C@@H](Cc2ccc(O)cc2)C(=O)N1)C(C)C)C(=O)N[C@@H](CC(N)=O)C(=O)N[C@H](C(=O)O)[C@@H](C)O` (H-HSQGTFKSDYEKYLDSRRAQDFVQWLMNT-OH; lactam 7-11) had an IC50 in test [1] of 13.6 nM.

As for `CSCC[C@H](NC(=O)[C@H](CC(C)C)NC(=O)[C@H](Cc1c[nH]c2ccccc12)NC(=O)[C@H](CCC(N)=O)NC(=O)[C@@H](NC(=O)[C@H](Cc1ccccc1)NC(=O)[C@H](CC(=O)O)NC(=O)[C@H](CCC(N)=O)NC(=O)[C@H](C)NC(=O)[C@H](CCCN=C(N)N)NC(=O)[C@@H]1CCC(=O)NCCCC[C@H](NC(=O)[C@H](CCCCN)NC(=O)[C@H](CO)NC(=O)[C@H](Cc2ccc(O)cc2)NC(=O)[C@H](CC(=O)O)NC(=O)[C@H](CO)NC(=O)[C@@H](NC(=O)[C@H](Cc2ccccc2)NC(=O)[C@@H](NC(=O)CNC(=O)[C@H](CCC(N)=O)NC(=O)[C@H](CO)NC(=O)[C@@H](N)Cc2c[nH]cn2)[C@@H](C)O)[C@@H](C)O)C(=O)N[C@@H](CC(C)C)C(=O)N[C@@H](CC(=O)O)C(=O)N[C@@H](CO)C(=O)N1)C(C)C)C(=O)N[C@@H](CC(N)=O)C(=O)N[C@H](C(=O)O)[C@@H](C)O` (H-HSQGTFTSDYSKKLDSERAQDFVQWLMNT-OH; lactam 13-17), in test [1], the IC50 came out at 1.7 nM. In addition, in test [2], the EC50 was 6.3 nM. Further, the Activity in test [3] came out at 85%.
